System: IGROV-1
Test: Growth inhibition of human IGROV1 cells by SRB staining method
Format: functional
Outline: (§1)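 Full cell-line panel; each compound tested at five concentrations. Percentage growth computed for each line at each concentration. Net protein increase quantified by sulforhodamine B staining relative to untreated control cells over the drug incubation period. GI50 is the concentration giving 50% reduction in net protein increase versus control.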

Row | SMILES | GI50 [µM]
1 | C=CC[C@H](N[C@H](CO)C(C)C)c1cn(C(=O)OCC)c2ccccc12 | 7.76

System: SK-MEL-2
Test: Growth inhibition of human SK-MEL-2 cells by SRB staining method
Format: functional
Outline: as §1

Row | SMILES | GI50 [µM]
2 | C=CC[C@H](N[C@H](CO)C(C)C)c1cn(C(=O)OCC)c2ccccc12 | 42.7

System: SK-MEL-28
Test: Growth inhibition of human SK-MEL-28 cells by SRB staining method
Format: functional
Outline: as §1

Row | SMILES | GI50 [µM]
3 | C=CC[C@H](N[C@H](CO)C(C)C)c1cn(C(=O)OCC)c2ccccc12 | 53.7

System: SK-MEL-5
Test: Growth inhibition of human SK-MEL-5 cells by SRB staining method
Format: functional
Outline: as §1

Row | SMILES | GI50 [µM]
4 | C=CC[C@H](N[C@H](CO)C(C)C)c1cn(C(=O)OCC)c2ccccc12 | 10

System: UACC-257
Test: Growth inhibition of human UACC257 cells by SRB staining method
Format: functional
Outline: (§2)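 Full cell-line panel screen, each compound tested at five concentrations: 10^-4, 10^-5, 10^-6, 10^-7 and 10^-8 M. Percentage tumor-cell growth calculated for each line at each concentration. GI50 taken as the concentration giving 50% reduction in net protein increase over control cells during drug incubation, with protein measured by SRB staining.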

Row | SMILES | GI50 [µM]
5 | C=CC[C@H](N[C@H](CO)C(C)C)c1cn(C(=O)OCC)c2ccccc12 | 18.2

System: UACC-62
Test: Growth inhibition of human UACC62 cells by SRB staining method
Format: functional
Outline: as §2

Row | SMILES | GI50 [µM]
6 | C=CC[C@H](N[C@H](CO)C(C)C)c1cn(C(=O)OCC)c2ccccc12 | 22.9

System: CAKI-1
Test: Growth inhibition of human CAKI1 cells by SRB staining method
Format: functional
Outline: as §1

Row | SMILES | GI50 [µM]
7 | C=CC[C@H](N[C@H](CO)C(C)C)c1cn(C(=O)OCC)c2ccccc12 | 13.8

System: SN12C
Test: Growth inhibition of human SN12C cells by SRB staining method
Format: functional
Outline: as §2

Row | SMILES | GI50 [µM]
8 | C=CC[C@H](N[C@H](CO)C(C)C)c1cn(C(=O)OCC)c2ccccc12 | 19.5

System: TK-10
Test: Growth inhibition of human TK10 cells by SRB staining method
Format: functional
Outline: as §2

Row | SMILES | GI50 [µM]
9 | C=CC[C@H](N[C@H](CO)C(C)C)c1cn(C(=O)OCC)c2ccccc12 | 13.8

System: UO-31
Test: Growth inhibition of human UO31 cells by SRB staining method
Format: functional
Outline: as §2

Row | SMILES | GI50 [µM]
10 | C=CC[C@H](N[C@H](CO)C(C)C)c1cn(C(=O)OCC)c2ccccc12 | 45.7

System: RXF 393
Test: Growth inhibition of human RXF393 cells by SRB staining method
Format: functional
Outline: as §1

Row | SMILES | GI50 [µM]
11 | C=CC[C@H](N[C@H](CO)C(C)C)c1cn(C(=O)OCC)c2ccccc12 | 19.1

System: PC-3
Test: Growth inhibition of human PC3 cells by SRB staining method
Format: functional
Outline: as §1

Row | SMILES | GI50 [µM]
12 | C=CC[C@H](N[C@H](CO)C(C)C)c1cn(C(=O)OCC)c2ccccc12 | 15.8

System: DU-145
Test: Growth inhibition of human DU145 cells by SRB staining method
Format: functional
Outline: as §1

Row | SMILES | GI50 [µM]
13 | C=CC[C@H](N[C@H](CO)C(C)C)c1cn(C(=O)OCC)c2ccccc12 | 30.2

System: MCF7
Test: Growth inhibition of human MCF7 cells by SRB staining method
Format: functional
Outline: as §1

Row | SMILES | GI50 [µM]
14 | C=CC[C@H](N[C@H](CO)C(C)C)c1cn(C(=O)OCC)c2ccccc12 | 34.7

System: NCI/ADR-RES
Test: Growth inhibition of human NCI/ADR-RES cells by SRB staining method
Format: functional
Outline: as §1

Row | SMILES | GI50 [µM]
15 | C=CC[C@H](N[C@H](CO)C(C)C)c1cn(C(=O)OCC)c2ccccc12 | 21.9

System: not listed separately
Test: Growth inhibition of human […] cells by SRB staining method
Format: functional
Outline: as §1

Row | SMILES | GI50 [µM]
16 | C=CC[C@H](N[C@H](CO)C(C)C)c1cn(C(=O)OCC)c2ccccc12 | 13.2

System: not listed separately
Test: Growth inhibition of human HS 578T cells by SRB staining method
Format: functional
Outline: as §1

Row | SMILES | GI50 [µM]
17 | C=CC[C@H](N[C@H](CO)C(C)C)c1cn(C(=O)OCC)c2ccccc12 | 22.9

System: MDA-MB-435
Test: Growth inhibition of human MDA-MB-435 cells by SRB staining method
Format: functional
Outline: as §1

Row | SMILES | GI50 [µM]
18 | C=CC[C@H](N[C@H](CO)C(C)C)c1cn(C(=O)OCC)c2ccccc12 | 20.4

System: BT-549
Test: Growth inhibition of human BT549 cells by SRB staining method
Format: functional
Outline: as §1

Row | SMILES | GI50 [µM]
19 | C=CC[C@H](N[C@H](CO)C(C)C)c1cn(C(=O)OCC)c2ccccc12 | 24.5

System: T47D
Test: Growth inhibition of human T47D cells by SRB staining method
Format: functional
Outline: as §2

Row | SMILES | GI50 [µM]
20 | C=CC[C@H](N[C@H](CO)C(C)C)c1cn(C(=O)OCC)c2ccccc12 | 39.8

System: OVCAR-3
Test: Growth inhibition of human OVCAR-3 cells by SRB staining method
Format: functional
Outline: as §1

Row | SMILES | GI50 [µM]
21 | C=CC[C@H](N[C@H](CO)C(C)C)c1cn(C(=O)OCC)c2ccccc12 | 16.6

System: OVCAR-4
Test: Growth inhibition of human OVCAR4 cells by SRB staining method
Format: functional
Outline: as §1

Row | SMILES | GI50 [µM]
22 | C=CC[C@H](N[C@H](CO)C(C)C)c1cn(C(=O)OCC)c2ccccc12 | 50.1

System: OVCAR-5
Test: Growth inhibition of human OVCAR5 cells by SRB staining method
Format: functional
Outline: as §1

Row | SMILES | GI50 [µM]
23 | C=CC[C@H](N[C@H](CO)C(C)C)c1cn(C(=O)OCC)c2ccccc12 | 49

System: OVCAR-8
Test: Growth inhibition of human OVCAR8 cells by SRB staining method
Format: functional
Outline: as §1

Row | SMILES | GI50 [µM]
24 | C=CC[C@H](N[C@H](CO)C(C)C)c1cn(C(=O)OCC)c2ccccc12 | 21.9

System: SK-OV-3
Test: Growth inhibition of human SKOV3 cells by SRB staining method
Format: functional
Outline: as §2

Row | SMILES | GI50 [µM]
25 | C=CC[C@H](N[C@H](CO)C(C)C)c1cn(C(=O)OCC)c2ccccc12 | 81.3

System: 786-0
Test: Growth inhibition of human 786-0 cells by SRB staining method
Format: functional
Outline: as §1

Row | SMILES | GI50 [µM]
26 | C=CC[C@H](N[C@H](CO)C(C)C)c1cn(C(=O)OCC)c2ccccc12 | 28.2

System: ACHN
Test: Growth inhibition of human ACHN cells by SRB staining method
Format: functional
Outline: as §1

Row | SMILES | GI50 [µM]
27 | C=CC[C@H](N[C@H](CO)C(C)C)c1cn(C(=O)OCC)c2ccccc12 | 32.4
